Experiments:
B16 [1] = test: Binding of radioiodinated compound in B16 cells as a function of specific activity for melanoma at 1 hr after injecting at 1.5(umol/mouse).; format: functional
Outline: (§1)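 C57Bl/6 mice carried subcutaneous B16 melanoma. Melanoma and blood radioactivity were measured by γ-counting at 1 or 6 h and expressed as % ID/g (mean, n = 3).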

B16 [2] = test: Binding of radioiodinated compound in B16 cells as a function of specific activity for blood at 1 hr after injecting at 1.5(umol/mouse).; format: functional; outline: as §1
B16 [3] = test: Binding of radioiodinated compound in B16 cells as a function of specific activity for melanoma at 1 hr after injecting at 1.5*10e-3 (uMol/mouse).; format: functional; outline: as §1
B16 [4] = test: Binding of radioiodinated compound in B16 cells as a function of specific activity for blood at 6 hr after injecting at 1.5*10e-3 (uMol/mouse); format: functional; outline: as §1
B16 [5] = test: Binding of radioiodinated compound in B16 cells as a function of specific activity for blood at 6 hr after injecting at 1.5(umol/mouse).; format: functional; outline: as §1
B16 [6] = test: Binding of radioiodinated compound in B16 cells as a function of specific activity for blood at 6 hr after injecting at 1.8*10e-6 (uMol/mouse).; format: functional; outline: as §1
B16 [7] = test: Binding of radioiodinated compound in B16 cells as a function of specific activity for blood at 1 hr after injecting at 1.8*10e-6 (uMol/mouse).; format: functional; outline: as §1
B16 [8] = test: Binding of radioiodinated compound in B16 cells as a function of specific activity for melanoma after 1 hr injecting at 1.8*10e-6 (uMol/mouse).; format: functional; outline: as §1
Mus musculus [9] = test: (§2) Amount of urinary radioactivity collected within 4 hr after iv injection into C57B1/6 mice was analyzed by RP-HPLC.; format: functional, Urine
B16 [10] = test: Binding of radioiodinated compound in B16 cells as a function of specific activity for blood at 1 hr after injecting at 1.5*10e-3 (uMol/mouse).; format: functional; outline: as §1
B16 [11] = test: Binding of radioiodinated compound in B16 cells as a function of specific activity for melanoma at 6 hr after injecting at 1.5(umol/mouse).; format: functional; outline: as §1
B16 [12] = test: Binding of radioiodinated compound in B16 cells as a function of specific activity for melanoma at 6 hr after injecting at 1.5*10e-3 (uMol/mouse).; format: functional; outline: as §1
B16 [13] = test: Binding of radioiodinated compound in B16 cells as a function of specific activity for melanoma at 6 hr after injecting at 1.8*10e-6 (uMol/mouse).; format: functional; outline: as §1
Mus musculus [14] = test: Biodistribution was studied by injecting intravenously into C57B1/6 mice bearing subcutaneously transplanted B16 lung after 6 hr.; format: ADME, organism-based; conditions: in vivo, iv
Mus musculus [15] = test: Biodistribution was studied by injecting intravenously into C57B1/6 mice bearing subcutaneously transplanted B16 kidney after 6 hr.; format: ADME, organism-based; conditions: in vivo, iv
Mus musculus [16] = test: Biodistribution was studied by injecting intravenously into C57B1/6 mice bearing subcutaneously transplanted B16 melanoma after 1 hr.; format: ADME, organism-based; conditions: in vivo, iv
Mus musculus [17] = test: Biodistribution was studied by injecting intravenously into C57B1/6 mice bearing subcutaneously transplanted B16 brain after 6 hr.; format: ADME, organism-based; conditions: in vivo, iv
Mus musculus [18] = test: Biodistribution was studied by injecting intravenously into C57B1/6 mice bearing subcutaneously transplanted B16 […] after 6 hr.; format: ADME, organism-based; conditions: in vivo, iv
Mus musculus [19] = test: Biodistribution was studied by injecting intravenously into C57B1/6 mice bearing subcutaneously transplanted B16 kidney after 1 hr.; format: ADME, organism-based; conditions: in vivo, iv
Mus musculus [20] = test: Biodistribution was studied by injecting intravenously into C57B1/6 mice bearing subcutaneously transplanted B16 muscle after 6 hr.; format: ADME, organism-based, Muscle tissue; conditions: in vivo, iv
Mus musculus [21] = test: Biodistribution was studied by injecting intravenously into C57B1/6 mice bearing subcutaneously transplanted B16 blood after 6 hr.; format: ADME, organism-based; conditions: in vivo, iv
Mus musculus [22] = test: Biodistribution was studied by injecting intravenously into C57B1/6 mice bearing subcutaneously transplanted B16 heart after 6 hr.; format: ADME, organism-based; conditions: in vivo, iv
Mus musculus [23] = test: Biodistribution was studied by injecting intravenously into C57B1/6 mice bearing subcutaneously transplanted B16 melanoma after 6 hr.; format: ADME, organism-based; conditions: in vivo, iv
Mus musculus [24] = test: Biodistribution was studied by injecting intravenously into C57B1/6 mice bearing subcutaneously transplanted B16 liver after 6 hr.; format: ADME, organism-based; conditions: in vivo, iv
Mus musculus [25] = test: Biodistribution was studied by injecting intravenously into C57B1/6 mice bearing subcutaneously transplanted B16 liver after 1 hr.; format: ADME, organism-based; conditions: in vivo, iv
Mus musculus [26] = test: Biodistribution was studied by injecting intravenously into C57B1/6 mice bearing subcutaneously transplanted B16 spleen after 1 hr.; format: ADME, organism-based; conditions: in vivo, iv
Mus musculus [27] = test: Biodistribution was studied by injecting intravenously into C57B1/6 mice bearing subcutaneously transplanted B16 blood after 1 hr.; format: ADME, organism-based; conditions: in vivo, iv
Mus musculus [28] = test: Biodistribution was studied by injecting intravenously into C57B1/6 mice bearing subcutaneously transplanted B16 brain after 1 hr.; format: ADME, organism-based; conditions: in vivo, iv
Mus musculus [29] = test: Biodistribution was studied by injecting intravenously into C57B1/6 mice bearing subcutaneously transplanted B16 lung after 1 hr.; format: ADME, organism-based; conditions: in vivo, iv
[30] = The lipophilicity was measured in an octanol/water system at pH 7.4.; format: physicochemical
Outline: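 HPLC-purified no-carrier-added radioiodinated benzamide was added to 0.067 M phosphate buffer at pH 7.4 with an equal volume of 1-octanol. The mixture was vortexed to equilibrium, centrifuged and the phases separated. Each phase was γ-counted, with log P = log(cpm octanol/cpm buffer).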

Mus musculus [31] = test: Biodistribution was studied by injecting intravenously into C57B1/6 mice bearing subcutaneously transplanted B16 muscle after 1 hr.; format: ADME, organism-based, Muscle tissue; conditions: in vivo, iv
Mus musculus [32] = test: Biodistribution was studied by injecting intravenously into C57B1/6 mice bearing subcutaneously transplanted B16 heart after 1 hr.; format: ADME, organism-based; conditions: in vivo, iv
Mus musculus [33] = test: Biodistribution was studied by injecting intravenously into C57B1/6 mice bearing subcutaneously transplanted B16 spleen after 24 hr.; format: ADME, organism-based; conditions: in vivo, iv
Mus musculus [34] = test: Biodistribution was studied by injecting intravenously into C57B1/6 mice bearing subcutaneously transplanted B16 kidney after 24 hr.; format: ADME, organism-based; conditions: in vivo, iv
Mus musculus [35] = test: Biodistribution was studied by injecting intravenously into C57B1/6 mice bearing subcutaneously transplanted B16 muscle after 24 hr.; format: ADME, organism-based, Muscle tissue; conditions: in vivo, iv
Mus musculus [36] = test: Biodistribution was studied by injecting intravenously into C57B1/6 mice bearing subcutaneously transplanted B16 lung after 24 hr.; format: ADME, organism-based; conditions: in vivo, iv
Mus musculus [37] = test: Biodistribution was studied by injecting intravenously into C57B1/6 mice bearing subcutaneously transplanted B16 brain after 24 hr.; format: ADME, organism-based; conditions: in vivo, iv
Mus musculus [38] = test: Biodistribution was studied by injecting intravenously into C57B1/6 mice bearing subcutaneously transplanted B16 liver after 24 hr.; format: ADME, organism-based; conditions: in vivo, iv
Mus musculus [39] = test: as §2; format: ADME, organism-based, Urine; conditions: in vivo
Mus musculus [40] = test: Biodistribution was studied by injecting intravenously into C57B1/6 mice bearing subcutaneously transplanted B16 melanoma after 24 hr.; format: ADME, organism-based; conditions: in vivo, iv
Mus musculus [41] = test: Biodistribution was studied by injecting intravenously into C57B1/6 mice bearing subcutaneously transplanted B16 blood after 24 hr; format: ADME, organism-based; conditions: in vivo, iv
Mus musculus [42] = test: Biodistribution was studied by injecting intravenously into C57B1/6 mice bearing subcutaneously transplanted B16 heart after 24 hr.; format: ADME, organism-based; conditions: in vivo, iv

| SMILES | ID/g (Mus musculus [14]) [%] | ID/g (Mus musculus [15]) [%] | ID/g (Mus musculus [16]) [%] | ID/g (Mus musculus [17]) [%] | ID/g (Mus musculus [18]) [%] | ID/g (Mus musculus [19]) [%] | ID/g (Mus musculus [20]) [%] | ID/g (Mus musculus [21]) [%] | ID/g (Mus musculus [22]) [%] | ID/g (Mus musculus [23]) [%] | ID/g (Mus musculus [24]) [%] | ID/g (Mus musculus [25]) [%] | ID/g (Mus musculus [26]) [%] | ID/g (Mus musculus [27]) [%] | ID/g (Mus musculus [28]) [%] | ID/g (Mus musculus [29]) [%] | logD [30] | ID/g (Mus musculus [31]) [%] | ID/g (Mus musculus [32]) [%] | further results |
| --- | --- | --- | --- | --- | --- | --- | --- | --- | --- | --- | --- | --- | --- | --- | --- | --- | --- | --- | --- | --- |
| CCN(CC)CCNC(=O)c1ccc(I)cc1 | – | – | – | – | – | – | – | – | – | – | – | – | – | – | – | – | – | – | – | ID/g (B16 [1]): 11.6%; ID/g (B16 [2]): 1.04%; ID/g (B16 [3]): 10%; ID/g (B16 [4]): 0.15%; ID/g (B16 [5]): 0.1%; ID/g (B16 [6]): 0.17%; ID/g (B16 [7]): 0.65%; ID/g (B16 [8]): 5.67%; ID (Mus musculus [9]): 66%; ID/g (B16 [10]): 1.06%; ID/g (B16 [11]): 14.6%; ID/g (B16 [12]): 15.5%; ID/g (B16 [13]): 9.32% |
| CCN(CC)CCNC(=O)c1ccc(NC(C)=O)c(I)c1 | 1.82 | 1.22 | 6.21 | 0.09 | 1.39 | 6.46 | 0.44 | 1.51 | 0.58 | 1.2 | 0.77 | 4.05 | 5.62 | 6.5 | 0.48 | 7.98 | 1.34 | 1.81 | 3.19 | – |
| CCN(CC)CCNC(=O)c1cc(I)c(N)cc1OC | 1.06 | 3.95 | 4.66 | 0.08 | 1.57 | 6.89 | 0.28 | 0.85 | 0.45 | 6.92 | 3.43 | 4.92 | 2 | 1.93 | 0.18 | 3.12 | 1.62 | 0.61 | 1.17 | – |
| CCN(CC)CCNC(=O)c1cc(Br)c(N)c(I)c1OC | 2.07 | 2.08 | 16.61 | 0.15 | 1.84 | 4.53 | 0.43 | 1.86 | 0.94 | 16.48 | 9.61 | 11.32 | 5.06 | 2.32 | 0.64 | 3.16 | 1.81 | 0.94 | 1.91 | ID/g (Mus musculus [33]): 0.38%; ID/g (Mus musculus [34]): 0.46%; ID/g (Mus musculus [35]): 0.01%; ID/g (Mus musculus [36]): 0.26%; ID/g (Mus musculus [37]): 0.02%; ID/g (Mus musculus [38]): 4.54%; ID (Mus musculus [39]): 34%; ID/g (Mus musculus [40]): 8.02%; ID/g (Mus musculus [41]): 0.19%; ID/g (Mus musculus [42]): 0.13% |
